# Measurements from ChEMBL document CHEMBL1156628, “Further studies on lead compounds containing the opioid pharmacophore Dmt-Tic” (J Med Chem, 2008).
# Active and inactive are the calls of the source. Where a SMILES comes first, the peptide text is derived from it. [ ]: non-standard residue; d: D form. The star is where a group is joined. Dmt = Cc1cc(O)cc(C)c1C[C@H](N)C(=O)O; Tic = O=C(O)[C@@H]1Cc2ccccc2CN1; NHBn = c1ccc(CN*)cc1; NHPh = c1ccc(N*)cc1
# Tests used:
# [1] = species on record: Rattus norvegicus; test: Selectivity ratio of Ki for mu opioid receptor in Sprague-Dawley rat brain to Ki for delta opioid receptor in Sprague-Dawley rat brain
# [2] = molecular target: Delta-type opioid receptor (Rattus norvegicus, UniProt P33533); test: Displacement of [3H]deltorphin2 from delta opioid receptor in Sprague-Dawley rat brain P2 synaptosomal membrane
# How it was run: (§1)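 Competition binding to Sprague-Dawley rat brain P2 synaptosomal membranes, preincubated to strip endogenous opioids and stored at −80 °C in buffered 20% glycerol. Incubated at equilibrium for 2.5 h at 23 °C. Separated on polyethylenimine-soaked (0.1%) glass-fibre filters washed three times in ice-cold buffered BSA. Duplicates at five to eight doses, 3–5 independent membrane preparations; Ki by Cheng–Prusoff, mean ± SE.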
# [3] = molecular target: Mu-type opioid receptor (Rattus norvegicus, UniProt P33535); test: Displacement of [3H]DAMGO from mu opioid receptor in Sprague-Dawley rat brain P2 synaptosomal membrane; how it was run: as §1
# [4] = molecular target: Delta-type opioid receptor (Mus musculus, UniProt P32300); test: Antagonist activity at delta opioid receptor in mouse vas deferens assessed as effect on deltorphin 2-induced response; type: functional, tissue-based; settings: read-out: pA2 (converted)
# How it was run: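 Single mouse vas deferens suspended in an organ bath in balanced physiological salt buffer, pH 7.5. Agonism measured as inhibition of electrically evoked contraction, with IC50 taken from dose-response curves; DPDPE was the internal standard. Antagonism tested against deltorphin II and given as pA2 (Schild plot / Kosterlitz and Watt method). Values are mean ± SE of separate tissue assays.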
# [5] = system: Brain; test: Stability in Swiss mouse brain after 2 hrs; type: ADME, tissue-based
# [6] = system: Plasma; test: Stability in Swiss mouse plasma after 4 hrs; type: ADME, cell-free
# [7] = system: Mus musculus; test: Antinociceptive activity in Swiss-Webster mouse at 10 ug, icv by tail flick test in presence of naloxone; type: functional, organism-based
# How it was run: (§2)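 Mice given sc naltrindole (3 mg/kg) or naloxone (10 mg/kg), then 20 min later 10 µg/mouse icv in 5 μL saline. Nociception measured by hot-plate (55 °C, latency to jump/lick/paw-shake, 30 s cut-off, every 10 min) or tail-flick.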
# [8] = system: Mus musculus; test: Analgesic activity in icv dosed Swiss-Webster mouse by tail flick test; type: functional, organism-based
# [9] = system: Mus musculus; test: Toxicity in icv dosed Swiss-Webster mouse assessed as induction of convulsion; type: organism-based; settings: in vivo, icv_or_intrathecal
# [10] = system: Mus musculus; test: Antinociceptive activity in Swiss-Webster mouse at 10 ug, icv after 10 mins by hot plate test in presence of naloxone; type: functional, organism-based; how it was run: as §2
# [11] = system: Mus musculus; test: Toxicity in Swiss-Webster mouse assessed as induction of sedation at 10 ug, icv; type: organism-based; settings: in vivo, icv_or_intrathecal
# [12] = system: Mus musculus; test: Antinociceptive activity in Swiss-Webster mouse at 10 ug, icv after 10 mins by hot plate test in presence of naltrindole; type: functional, organism-based; how it was run: as §2
# [13] = system: Mus musculus; test: Analgesic activity in icv dosed Swiss-Webster mouse after 10 mins by hot plate test; type: functional, organism-based
# How it was run: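 Male Swiss-Webster mice (20–25 g) given 5 μL of peptide in saline icv at bregma; only mice with a correct needle tract were counted. For hot plate: 55 ± 0.1 °C, start 10 min post-dose, latency to jump, lick or shake hind paw, 30 s cut-off, repeated every 10 min.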
# [14] = system: Mus musculus; test: Antinociceptive activity in Swiss-Webster mouse at 10 ug, icv by tail flick test in presence of naltrindole; type: functional, organism-based; how it was run: as §2
# [15] = system: Mus musculus; test: Toxicity in Swiss-Webster mouse assessed as induction of agitated behavior at 10 ug, icv; type: organism-based; settings: in vivo, icv_or_intrathecal
# Chain of Mu-type opioid receptor (P33535 whole entry): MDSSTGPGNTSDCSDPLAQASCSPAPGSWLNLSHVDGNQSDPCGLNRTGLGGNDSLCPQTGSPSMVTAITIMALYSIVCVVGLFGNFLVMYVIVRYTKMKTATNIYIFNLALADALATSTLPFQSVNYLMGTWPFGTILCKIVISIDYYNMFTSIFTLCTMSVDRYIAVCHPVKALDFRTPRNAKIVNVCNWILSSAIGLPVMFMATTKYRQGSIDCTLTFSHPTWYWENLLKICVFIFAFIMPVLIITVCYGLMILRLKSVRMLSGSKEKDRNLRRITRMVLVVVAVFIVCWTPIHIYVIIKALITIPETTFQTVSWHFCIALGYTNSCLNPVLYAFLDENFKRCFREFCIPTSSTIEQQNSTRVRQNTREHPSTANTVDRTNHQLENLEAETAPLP
# Chain of Delta-type opioid receptor (Rattus norvegicus, UniProt P33533) (P33533 whole entry): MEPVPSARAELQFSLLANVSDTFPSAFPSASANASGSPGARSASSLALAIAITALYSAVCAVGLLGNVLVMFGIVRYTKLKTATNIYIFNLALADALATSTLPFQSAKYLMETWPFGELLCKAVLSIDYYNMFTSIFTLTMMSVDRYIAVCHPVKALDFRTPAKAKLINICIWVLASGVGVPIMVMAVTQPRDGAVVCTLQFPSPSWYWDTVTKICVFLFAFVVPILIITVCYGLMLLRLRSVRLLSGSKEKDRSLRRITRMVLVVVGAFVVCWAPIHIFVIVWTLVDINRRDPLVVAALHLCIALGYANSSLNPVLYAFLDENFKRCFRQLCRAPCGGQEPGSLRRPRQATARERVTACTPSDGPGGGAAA
# Chain of Delta-type opioid receptor (Mus musculus, UniProt P32300) (P32300 whole entry): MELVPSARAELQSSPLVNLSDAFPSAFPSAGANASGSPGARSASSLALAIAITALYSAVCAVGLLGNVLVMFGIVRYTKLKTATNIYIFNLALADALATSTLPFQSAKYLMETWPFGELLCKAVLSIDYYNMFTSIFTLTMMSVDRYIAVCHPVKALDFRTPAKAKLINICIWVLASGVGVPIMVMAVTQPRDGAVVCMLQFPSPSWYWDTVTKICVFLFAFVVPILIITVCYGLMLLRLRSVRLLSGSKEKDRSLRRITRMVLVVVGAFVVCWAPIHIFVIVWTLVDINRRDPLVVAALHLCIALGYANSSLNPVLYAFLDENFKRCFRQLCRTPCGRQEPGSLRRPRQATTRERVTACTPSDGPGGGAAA
Structure (SMILES),Ratio Ki [1],Ki [2],Ki [3],Kb [4],also measured
Cc1cc(O)cc(C)c1C[C@H](N)C(=O)N1Cc2ccccc2C[C@H]1C(=O)NCC(=O)NCc1ccccc1 (H-[Dmt]-[Tic]-Gly-NHBn),5,–,–,–,–
Cc1cc(O)cc(C)c1C[C@H](N)C(=O)N1Cc2ccccc2C[C@H]1C(=O)N[C@@H](CC(=O)O)C(=O)Nc1ccccc1,300,0.036 nM,10.8 nM,0.398 nM,–
Cc1cc(O)cc(C)c1C[C@H](N)C(=O)N1Cc2ccccc2C[C@H]1C(=O)N[C@H](CC(=O)O)c1nc2ccccc2n1C,169,0.07 nM,11.8 nM,0.224 nM,–
Cc1cc(O)cc(C)c1C[C@H](N)C(=O)N1Cc2ccccc2C[C@H]1C(=O)N[C@@H](CC(=O)O)C(=O)NCc1ccccc1 (H-[Dmt]-[Tic]-Asp-NHBn),–,0.054 nM,309 nM,2.95 nM,–
Cc1cc(O)cc(C)c1C[C@H](N)C(=O)N1Cc2ccccc2C[C@H]1C(=O)N[C@@H](CC(=O)O)C(=O)N(C)c1ccccc1,1960,0.186 nM,364 nM,1.78 nM,–
Cc1cc(O)cc(C)c1C[C@H](N)C(=O)N1Cc2ccccc2C[C@H]1C(=O)N[C@@H](CC(=O)O)c1nc2ccccc2n1C,101,0.059 nM,5.93 nM,0.126 nM,Stability [5]: Stable; Stability [6]: Stable; Activity [7]: inactive; Activity [8]: Dose-dependent effect; Activity [9]: Toxic; Activity [10]: Active; Activity [11]: Toxic; Activity [12]: Active; Activity [13]: Dose-dependent effect; Activity [14]: inactive
Cc1cc(O)cc(C)c1C[C@H](N)C(=O)N1Cc2ccccc2C[C@H]1C(=O)N[C@@H](CC(=O)O)c1nc2ccccc2[nH]1,122,–,–,0.126 nM,Stability [5]: Stable; Stability [6]: Stable; Activity [7]: inactive; Activity [8]: Dose-dependent effect; Activity [15]: Toxic; Activity [9]: Toxic; Activity [10]: Active; Activity [12]: Active; Activity [13]: Dose-dependent effect; Activity [14]: inactive
Cc1cc(O)cc(C)c1C[C@H](N)C(=O)N1Cc2ccccc2C[C@H]1C(=O)NCC(=O)N(C)c1ccccc1,12,0.143 nM,1.75 nM,1.58 nM,–
Cc1cc(O)cc(C)c1C[C@H](N)C(=O)N1Cc2ccccc2C[C@H]1C(=O)N[C@H](CC(=O)O)C(=O)Nc1ccccc1,129,0.058 nM,7.49 nM,2.4 nM,–
Cc1cc(O)cc(C)c1C[C@H](N)C(=O)N1Cc2ccccc2C[C@H]1C(=O)N[C@H](CC(=O)O)c1nc2ccccc2[nH]1,240,0.067 nM,16.1 nM,–,–
Cc1cc(O)cc(C)c1C[C@H](N)C(=O)N1Cc2ccccc2C[C@H]1C(=O)N[C@H](CC(=O)O)C(=O)N(C)c1ccccc1,536,0.084 nM,45 nM,8.71 nM,–
Cc1cc(O)cc(C)c1C[C@H](N)C(=O)N1Cc2ccccc2C[C@H]1C(=O)NCC(=O)Nc1ccccc1 (H-[Dmt]-[Tic]-Gly-NHPh),4,–,–,–,–
